For test [1], the system named is Helicoverpa zea. The test can be described thus: Antiinsectan activity in Helicoverpa zea at 100 ppm. Type of test: functional, organism-based. The essentials: (§1)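 Test material was mixed into the H. zea diet at the stated ppm level (100 or 1500 ppm). Activity was scored as the reduction in weight gain relative to controls.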
For a further test, the system named is Bacillus subtilis. The test is described as follows: Antibacterial activity against Bacillus subtilis ATCC 6051 at 100 ug/disk by standard disk diffusion assay. The class given is functional. The essentials:
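Standard paper-disk diffusion test with 100 μg loaded per disk against B. subtilis ATCC 6051. Read-out is the diameter of the inhibition zone in mm.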
A general note: A growth-free zone around the sample is the usual read-out of agar diffusion tests.

Test [2] relates to Helicoverpa zea. The test can be described thus: Antiinsectan activity in Helicoverpa zea assessed as reduction in weight gain at 1500 ppm relative to control. The class given is functional. The arrangement: scale not given: the % may be the effect or the level left. The essentials: as §1

The results in this text go back to ChEMBL document CHEMBL1155706, “Vertilecanins: new phenopicolinic acid analogues from Verticillium lecanii” (2001).

SMILES strings stand for the structures. The source made the active and inactive calls. The calls are words filed in the database; no cut-off is given here.

In the case of `O=C(O)/C=C/CCCCCCC(=O)O`, in the test with Helicoverpa zea [1], the outcome was inactive.
The same measure, in the same setting: in the case of `COC(=O)CNC(=O)c1ccc([C@H](O)c2ccccc2)cn1` it was “inactive”.
On to `O=C(O)CNC(=O)c1ccc([C@H](O)c2ccccc2)cn1`, for which the outcome with Helicoverpa zea [1] and with Bacillus subtilis was inactive.
Turning to `COC(=O)CNC(=O)c1ccc(C(=O)c2ccccc2)cn1`, in the test with Helicoverpa zea [1], the result was inactive.
Consider `O=C(O)c1ccc([C@H](O)c2ccccc2)cn1` [VERTILECANIN A], for which the result with Helicoverpa zea [1] was inactive. For the same molecule, in the test on Helicoverpa zea [2], the Activity turned out to be 49%. Also, the zone of inhibition at 100 µg/disc in the test with Bacillus subtilis (read-out: IZ) was determined as 8 mm.
Turning to `O=C(O)CCCCCC/C=C/CO`, the outcome with Helicoverpa zea [1] and in the test with Bacillus subtilis was inactive.
Consider `COC(=O)c1ccc([C@H](O)c2ccccc2)cn1`, for which the outcome in the test on Helicoverpa zea [1] was inactive.
